From ChEMBL document CHEMBL4043129, “Design, synthesis and bioactivities of Celecoxib analogues or derivatives” (Bioorg Med Chem, 2017)
The source made the active and inactive calls. No cut-off for these calls is given here.

Assays:
[1] = Lipid/water partition coefficient, log P of the compound; assay type: physicochemical
[2] = target: T1, Prostaglandin G/H synthase 1 (Rattus norvegicus, UniProt Q63921); assay: Inhibition of COX-1 in rat peritoneal macrophages assessed as reduction in [125I]-6-Keto-PGF1alpha production using arachidonic acid as substrate pretreated for 30 mins followed by substrate addition measured after 30 mins
T1 sequence (Q63921 whole entry): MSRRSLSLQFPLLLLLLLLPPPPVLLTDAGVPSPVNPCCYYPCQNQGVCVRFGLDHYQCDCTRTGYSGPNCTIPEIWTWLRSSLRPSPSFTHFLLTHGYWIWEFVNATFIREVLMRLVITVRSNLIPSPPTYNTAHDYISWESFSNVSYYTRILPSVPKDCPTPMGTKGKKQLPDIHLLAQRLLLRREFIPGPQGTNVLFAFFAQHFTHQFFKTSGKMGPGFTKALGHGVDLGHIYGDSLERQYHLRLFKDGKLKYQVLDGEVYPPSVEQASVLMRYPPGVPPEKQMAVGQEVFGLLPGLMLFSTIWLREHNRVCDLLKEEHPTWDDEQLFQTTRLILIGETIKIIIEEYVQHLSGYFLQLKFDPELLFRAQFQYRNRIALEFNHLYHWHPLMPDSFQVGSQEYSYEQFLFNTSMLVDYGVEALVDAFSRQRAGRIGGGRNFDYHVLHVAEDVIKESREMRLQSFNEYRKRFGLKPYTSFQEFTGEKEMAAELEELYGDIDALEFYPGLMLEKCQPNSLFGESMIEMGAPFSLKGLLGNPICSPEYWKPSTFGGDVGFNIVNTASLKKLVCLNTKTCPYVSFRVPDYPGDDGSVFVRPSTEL
Method in brief: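 Rat peritoneal macrophages were elicited with 5 mL 0.5% gelatin i.p. and harvested after 5 h. Cells were washed, seeded at 1.0 × 10^6/mL and adhered 24 h at 37 °C, 5% CO2, then kept 24 h in 0.5% FCS RPMI-1640. Compounds at several concentrations were added for 30 min, then arachidonic acid for 30 min. 125I-6-keto-PGF1α was read by kit, and IC50 was taken as the concentration halving radioactivity.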

[3] = target: T2, Prostaglandin G/H synthase 2 (Rattus norvegicus, UniProt P35355); assay: Inhibition of COX-2 in rat peritoneal macrophages assessed as reduction in PGE2 production using radiolabelled-arachidonic acid as substrate pretreated for 30 mins followed by substrate addition measured after 30 mins
T2 sequence (P35355 whole entry): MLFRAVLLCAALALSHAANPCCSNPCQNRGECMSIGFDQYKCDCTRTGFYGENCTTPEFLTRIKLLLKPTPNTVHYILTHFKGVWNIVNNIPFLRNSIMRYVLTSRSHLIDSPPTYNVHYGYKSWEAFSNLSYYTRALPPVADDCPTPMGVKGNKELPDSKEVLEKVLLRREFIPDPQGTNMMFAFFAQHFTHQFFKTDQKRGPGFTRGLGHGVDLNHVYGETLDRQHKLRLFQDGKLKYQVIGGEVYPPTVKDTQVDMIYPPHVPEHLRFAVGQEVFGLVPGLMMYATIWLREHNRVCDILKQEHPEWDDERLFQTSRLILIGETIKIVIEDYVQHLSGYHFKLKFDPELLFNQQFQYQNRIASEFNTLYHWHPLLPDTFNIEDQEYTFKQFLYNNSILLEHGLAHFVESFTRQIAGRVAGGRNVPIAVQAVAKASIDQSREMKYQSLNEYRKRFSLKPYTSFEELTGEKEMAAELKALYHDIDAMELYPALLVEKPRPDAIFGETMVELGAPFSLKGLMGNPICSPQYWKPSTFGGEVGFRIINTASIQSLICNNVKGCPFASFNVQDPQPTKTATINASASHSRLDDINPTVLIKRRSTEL

[4] = Selectivity index, ratio of IC50 for COX1 in rat peritoneal macrophages to IC50 for COX2 in rat peritoneal macrophages
Method in brief: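 Both IC50s come from gelatin-elicited rat peritoneal macrophages given 0.5% FCS RPMI-1640 for 24 h, then compound for 30 min and arachidonic acid for 30 min. COX-1 was read as 125I-6-keto-PGF1α. For COX-2, cells first had 10% FCS for 1 h, a PBS rinse and […] LPS for 8 h, and supernatant PGE2 was read. Each IC50 is the concentration halving radioactivity.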

[5] = Dissociation constant, pKa of the compound; assay type: physicochemical
Rattus norvegicus [6] = assay: Anti-inflammatory activity in rat assessed as reduction in PGE2 release at 20 mg/kg measured after 2 hrs; assay type: functional, organism-based
Rattus norvegicus [7] = assay: In-vivo inhibition of COX2 in rat at 20 mg/kg measured after 20 mins; assay type: functional
Rattus norvegicus [8] = assay: In-vivo inhibition of COX2 in rat at 20 mg/kg measured after 40 mins; assay type: functional
Rattus norvegicus [9] = assay: In-vivo inhibition of COX2 in rat at 20 mg/kg measured after 60 mins; assay type: functional; details: 1 h
Rattus norvegicus [10] = assay: In-vivo inhibition of COX2 in rat at 20 mg/kg measured after 90 mins; assay type: functional; details: 1.5 h
Rattus norvegicus [11] = assay: In-vivo inhibition of COX2 in rat at 20 mg/kg measured after 120 mins; assay type: functional; details: 2 h

SMILES	logP [1]	IC50 [2] [µM]	IC50 [3] [µM]	Ratio IC50 [4]	pKa [5]	Activity (Rattus norvegicus [6])	inhibition in vivo at 20 mg/kg (Rattus norvegicus [7]) [%]	inhibition in vivo at 20 mg/kg (Rattus norvegicus [8]) [%]	inhibition in vivo at 20 mg/kg (Rattus norvegicus [9]) [%]	inhibition in vivo at 20 mg/kg (Rattus norvegicus [10]) [%]	inhibition in vivo at 20 mg/kg (Rattus norvegicus [11]) [%]
CN1C=CC(C2SC(C(F)(F)F)=CN2c2ccc(S(N)(=O)=O)cc2)C=C1 (stereo not given)	2.77	80.5	8.08	10	7.62	–	–	–	–	–	–
CC1=CN(c2ccc(S(N)(=O)=O)cc2)C(N2C=CN(C)C=C2)S1 (stereo not given)	1.75	76.9	16.4	4.8	7.2	–	–	–	–	–	–
CC1=CN(c2ccc(S(N)(=O)=O)cc2)C(C2C=CN(C)C=C2)O1 (stereo not given)	1.4	95.2	17.4	5.5	7.09	–	–	–	–	–	–
CN1C=CN(C2OC(C(F)(F)F)=CN2c2ccc(S(N)(=O)=O)cc2)C=C1 (stereo not given)	1.68	55.6	1.27	43.8	7.18	–	–	–	–	–	–
CN1C=CN(C2SC(C(Cl)(Cl)Cl)=CN2c2ccc(S(N)(=O)=O)cc2)C=C1 (stereo not given)	3.13	88.6	11.6	7.7	7.76	–	–	–	–	–	–
CC1=CN(c2ccc(S(N)(=O)=O)cc2)C(N2C=CN(C)C=C2)O1 (stereo not given)	1.04	98.5	20.1	4.9	7.01	–	–	–	–	–	–
CN1C=CC(C2OC(C(Cl)(Cl)Cl)=CN2c2ccc(S(N)(=O)=O)cc2)C=C1 (stereo not given)	2.78	83.1	13.7	6.1	7.63	–	–	–	–	–	–
CN1C=CN(C2NC(C(F)(F)F)=CN2c2ccc(S(N)(=O)=O)cc2)C=C1 (stereo not given)	–	–	–	–	–	Active	–	–	–	–	–
CN1C=CN(C2OC(C(Cl)(Cl)Cl)=CN2c2ccc(S(N)(=O)=O)cc2)C=C1 (stereo not given)	2.41	53.4	0.099	539.3	7.55	Active	40.6	60.9	85.9	95.4	97.9
CN1C=CC(C2OC(C(F)(F)F)=CN2c2ccc(S(N)(=O)=O)cc2)C=C1 (stereo not given)	2.05	50.2	0.053	947.5	7.33	Active	44.6	64.9	87.5	99.6	100
CC1=CN(c2ccc(S(N)(=O)=O)cc2)C(C2C=CN(C)C=C2)N1 (stereo not given)	–	–	–	–	–	Active	–	–	–	–	–
CN1C=CC(C2SC(C(Cl)(Cl)Cl)=CN2c2ccc(S(N)(=O)=O)cc2)C=C1 (stereo not given)	3.5	98.2	12.7	7.7	8	–	–	–	–	–	–
CN1C=CN(C2SC(C(F)(F)F)=CN2c2ccc(S(N)(=O)=O)cc2)C=C1 (stereo not given)	2.38	52.4	0.0793	660.3	7.5	Active	42.5	63.1	86.1	97.3	98
CC1=CN(c2ccc(S(N)(=O)=O)cc2)C(C2C=CN(C)C=C2)S1 (stereo not given)	2.12	56.9	1.53	37.1	7.39	–	–	–	–	–	–
Cc1ccc(-c2cc(C(F)(F)F)nn2-c2ccc(S(N)(=O)=O)cc2)cc1 [CELECOXIB]	–	–	–	–	–	–	45.3	68.4	89.1	100	100
